Laboratory results: ChEMBL document CHEMBL1127320, “Dual-action cephalosporins incorporating a 3'-tertiary-amine-linked quinolone” (J Med Chem, 1994)
≈ marks a conversion by molar mass, not a printed value.

What was measured:
Serratia marcescens [1] = experiment: Tested for its efficacy against systemic murine infection caused by Serratia marcescens SM.; format: functional
Summary of the method: (§1)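 CD1 Swiss albino mice (18-20 g) were infected intraperitoneally with 0.5 mL of diluted culture. Within 5 min they received 1.0 mL test solution subcutaneously at the dorsal neck, in dilutions spanning 250–0.05 mg/kg. P. aeruginosa groups received a second dose at 3 h. Groups were six mice. ED50 was calculated by Reed–Muench interpolation of cumulative survival.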

Streptococcus pneumoniae [2] = experiment: Tested for its efficacy against systemic murine infection caused by Streptococcus pneumoniae 6301.; format: functional; summary of the method: as §1
Staphylococcus aureus [3] = experiment: In vitro minimum inhibitory concentration was measured against Staphylococcus aureus 753 (Methicillin resistant) strain.; format: functional
Pseudomonas aeruginosa [4] = experiment: In vitro minimum inhibitory concentration was measured against Pseudomonas aeruginosa 8780 strain.; format: functional
Summary of the method: (§2)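 Streptococci were tested on brain heart infusion agar plus 20 units/mL catalase, Proteus on Mueller-Hinton with 3% agar, and others on Mueller-Hinton agar. Inocula were 100-fold-diluted overnight cultures, about 3 × 10^4 CFU/spot, read after overnight incubation at 36 °C.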

Streptococcus pyogenes [5] = experiment: In vitro minimum inhibitory concentration was measured against Streptococcus pyogenes 4 strain.; format: functional; summary of the method: as §2
Staphylococcus aureus [6] = experiment: Tested for its efficacy against systemic murine infection caused by Staphylococcus aureus smith.; format: functional; summary of the method: as §1
Streptococcus pneumoniae [7] = experiment: In vitro minimum inhibitory concentration was measured against Streptococcus pneumoniae 6301 strain; format: functional; summary of the method: as §2
Enterococcus faecalis = experiment: In vitro minimum inhibitory concentration was measured against Enterococcus faecalis ATCC 29212 strain.; format: functional; summary of the method: as §2
Staphylococcus aureus [8] = experiment: In vitro minimum inhibitory concentration was measured against Staphylococcus aureus 67-0 (Methicillin resistant) strain.; format: functional
Proteus mirabilis [9] = experiment: In vitro minimum inhibitory concentration was measured against Proteus mirabilis 90 strain.; format: functional; summary of the method: as §2
Klebsiella pneumoniae [10] = experiment: Tested for its efficacy against systemic murine infection caused by Klebsiella pneumoniae A; format: functional; summary of the method: as §1
[11] = Half life was measured as degradation by HPLC analysis.; format: ADME
Enterobacter cloacae [12] = experiment: Tested for its efficacy against systemic murine infection caused by Enterobacter cloacae 5699.; format: functional
Pseudomonas aeruginosa [13] = experiment: Tested for its efficacy against systemic murine infection caused by Pseudomonas aeruginosa 8780.; format: functional; summary of the method: as §1
Enterobacter cloacae [14] = experiment: In vitro minimum inhibitory concentration was measured against Enterobacter cloacae 5699 strain.; format: functional
Enterobacter cloacae [15] = experiment: In vitro minimum inhibitory concentration was measured against Enterobacter cloacae p99 (beta lactamase producer) strain.; format: functional
[16] = tested on: Penicillin-binding protein 3 (Escherichia coli); experiment: Affinity for penicillin binding protein 3 of Escherichia coli UB1005 (DC0) was evaluated.; design: unit not given here
Staphylococcus aureus [17] = experiment: In vitro minimum inhibitory concentration was measured against Staphylococcus aureus smith strain.; format: functional
Klebsiella pneumoniae [18] = experiment: Bacterial challenge for systemic murine infection against Klebsiella pneumoniae A; format: functional
Summary of the method: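 Mouse protection test in CD1 Swiss albino mice (18-20 g). Mice were infected intraperitoneally with 0.5 mL of diluted bacterial suspension. A single subcutaneous dose at the dorsal neck base was given within 5 min, with doses from 250 to 0.05 mg/kg. Six mice per group were used. ED50 was obtained by the Reed-Muench method.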

[19] = biological target: T1, Peptidoglycan D,D-transpeptidase MrdA (Escherichia coli K-12) (UniProt P0AD65); experiment: Affinity for penicillin binding protein 2 of Escherichia coli UB1005 (DC0) was evaluated.; design: unit not given here
T1 sequence (whole entry): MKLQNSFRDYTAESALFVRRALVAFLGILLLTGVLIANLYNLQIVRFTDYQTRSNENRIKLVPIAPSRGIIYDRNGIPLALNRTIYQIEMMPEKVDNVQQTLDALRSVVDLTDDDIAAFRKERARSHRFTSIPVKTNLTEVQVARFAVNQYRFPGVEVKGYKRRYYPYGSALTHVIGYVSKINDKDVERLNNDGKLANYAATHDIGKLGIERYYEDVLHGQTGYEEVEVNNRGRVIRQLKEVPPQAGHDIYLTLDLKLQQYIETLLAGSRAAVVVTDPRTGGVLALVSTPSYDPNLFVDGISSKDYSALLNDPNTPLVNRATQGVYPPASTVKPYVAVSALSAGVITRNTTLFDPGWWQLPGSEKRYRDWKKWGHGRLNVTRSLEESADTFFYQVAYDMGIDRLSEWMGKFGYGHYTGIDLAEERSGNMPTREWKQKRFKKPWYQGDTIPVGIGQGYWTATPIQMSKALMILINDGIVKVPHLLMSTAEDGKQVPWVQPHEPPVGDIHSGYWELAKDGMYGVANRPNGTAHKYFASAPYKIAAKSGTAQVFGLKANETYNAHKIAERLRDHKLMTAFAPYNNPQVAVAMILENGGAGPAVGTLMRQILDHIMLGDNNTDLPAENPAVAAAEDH
Summary of the method: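 Solubilised membranes from sonicated E. coli UB1005 served as the binding-protein source. Binding was read as inhibition of [14C]penicillin G binding.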

Streptococcus pyogenes [20] = experiment: In vitro minimum inhibitory concentration was measured against Streptococcus pyogenes 4 strain.; (</=); format: functional
Summary of the method: as §2, with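 “MICs were determined by agar dilution with 2-fold dilutions giving final 128–0.0156 µg/mL, extended to 0.000977 µg/mL where needed. Streptococci” for “Streptococci”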

Serratia marcescens [21] = experiment: tested for its efficacy against systemic murine infection caused by Serratia marcescens SM.; format: functional; summary of the method: as §1
Proteus mirabilis [22] = experiment: In vitro minimum inhibitory concentration was measured against Proteus mirabilis 90 strain.; (</=); format: functional
Summary of the method: as §2, with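 “MICs were determined by agar dilution with 2-fold dilutions giving final 128–0.0156 µg/mL, extended to 0.000977 µg/mL where needed. Streptococci” for “Streptococci”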

Staphylococcus aureus [23] = experiment: tested for its efficacy against systemic murine infection caused by Staphylococcus aureus smith.; format: functional; summary of the method: as §1
Enterobacter cloacae [24] = experiment: tested for its efficacy against systemic murine infection caused by Enterobacter cloacae 5699.; format: functional; summary of the method: as §1
Streptococcus pneumoniae [25] = experiment: tested for its efficacy against systemic murine infection caused by Streptococcus pneumoniae 6301.; format: functional; summary of the method: as §1
Pseudomonas aeruginosa [26] = experiment: tested for its efficacy against systemic murine infection caused by Pseudomonas aeruginosa 8780.
Klebsiella pneumoniae [27] = experiment: tested for its efficacy against systemic murine infection caused by Klebsiella pneumoniae A; format: functional; summary of the method: as §1
Streptococcus pneumoniae [28] = experiment: In vitro minimum inhibitory concentration was measured against Streptococcus pneumoniae 6301 strain.; (</=); format: functional
Summary of the method: as §2, with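 “MICs were determined by agar dilution with 2-fold dilutions giving final 128–0.0156 µg/mL, extended to 0.000977 µg/mL where needed. Streptococci” for “Streptococci”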

CO/N=C(\C(=O)N[C@@H]1C(=O)N2C(C(=O)O)=C(CN3CCN(c4cc5c(cc4F)c(=O)c(C(=O)O)cn5C4CC4)CC3)CS[C@H]12)c1csc(N)n1
ED50 (Serratia marcescens [1]): 25 mg/kg | ED50 (Streptococcus pneumoniae [2]): 54 mg/kg | MIC (Staphylococcus aureus [3]): 4 µg/mL (≈ 5.5 µM) | MIC (Pseudomonas aeruginosa [4]): 8 µg/mL (≈ 11 µM) | MIC (Streptococcus pyogenes [5]): 0.063 µg/mL (≈ 0.0867 µM) | ED50 (Staphylococcus aureus [6]): > 100 mg/kg | MIC (Streptococcus pneumoniae [7]): 0.063 µg/mL (≈ 0.0867 µM) | MIC (Enterococcus faecalis): 4 µg/mL (≈ 5.5 µM) | MIC (Staphylococcus aureus [8]): 8 µg/mL (≈ 11 µM) | MIC (Proteus mirabilis [9]): 2 µg/mL (≈ 2.75 µM) | ED50 (Klebsiella pneumoniae [10]): 25 mg/kg | half-life [11]: 144 h | ED50 (Enterobacter cloacae [12]): 14 mg/kg | ED50 (Pseudomonas aeruginosa [13]): 38 mg/kg | MIC (Enterobacter cloacae [14]): 0.5 µg/mL (≈ 0.688 µM) | MIC (Enterobacter cloacae [15]): 0.125 µg/mL (≈ 0.172 µM) | Binding affinity [16]: 0.5 | MIC (Staphylococcus aureus [17]): 4 µg/mL (≈ 5.5 µM) | LD50 (Klebsiella pneumoniae [18]): >10000 | Binding affinity [19]: 100

CO/N=C(\C(=O)N[C@@H]1C(=O)N2C(C(=O)O)=C(COC(C)=O)CS[C@H]12)c1csc(N)n1 [CEFOTAXIME]
MIC (Streptococcus pyogenes [20]): ≤ 0.016 µg/mL | ED50 (Serratia marcescens [21]): < 25 mg/kg | MIC (Staphylococcus aureus [3]): > 128 µg/mL | MIC (Pseudomonas aeruginosa [4]): 16 µg/mL (≈ 35.1 µM) | MIC (Proteus mirabilis [22]): < 0.016 µg/mL | MIC (Enterococcus faecalis): 0.25 µg/mL (≈ 0.549 µM) | MIC (Staphylococcus aureus [8]): > 128 µg/mL | ED50 (Staphylococcus aureus [23]): 6 mg/kg | ED50 (Enterobacter cloacae [24]): 50 mg/kg | ED50 (Streptococcus pneumoniae [25]): 69 mg/kg | ED50 (Pseudomonas aeruginosa [26]): > 250 mg/kg | ED50 (Klebsiella pneumoniae [27]): 45 mg/kg | MIC (Enterobacter cloacae [14]): 0.125 µg/mL (≈ 0.274 µM) | MIC (Enterobacter cloacae [15]): 64 µg/mL (≈ 141 µM) | MIC (Streptococcus pneumoniae [28]): < 0.016 µg/mL | MIC (Staphylococcus aureus [17]): 2 µg/mL (≈ 4.39 µM) | LD50 (Klebsiella pneumoniae [18]): 45 | Binding affinity [19]: 100
